Results on 37 sequences are retold here after the array DNA melting data of Ke et al. (doi:10.1101/2024.01.08.574731).

Data set [1] can be described thus: folding enthalpy; higher = less favourable; fluorescence melt of hairpins on a sequencing array, two-state fit. The note with it: sodium 0.088 M. The procedure, abridged:
(§1)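 Hairpins were imaged by Cy3 fluorescence on a sequenced MiSeq flow cell with annealed Cy3 and quencher oligos, in 50 mM Na-HEPES pH 8.0, 25 mM NaCl, in 2.5 °C steps up to 60 °C. Bootstrapped two-state fits of normalised signals gave melting temperature and folding enthalpy. Four replicates were combined by inverse variance, and fitted temperatures were raised by 9.35 °C to match UV melts.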

A short description of data set [2]: melting temperature; fluorescence melt of hairpins on a sequencing array, two-state fit, raised by 9.35 °C to match UV melts. Particulars: sodium 0.088 M. The procedure, abridged:
as §1

On to CGCGGATGGCTCCGCG ((((((....)))))), for which, in data set [1], the folding enthalpy is -30.6 kcal/mol. Also, in data set [2], the Tm was 68.9 °C.
The like results for GATCAGGCCACTGATC ((((((....)))))) were, in that order, -36.4 kcal/mol and 60.8 °C.
For the sequence GTAAGCGGAAACACTTAC (((((.(....).))))), in data set [1], the folding enthalpy is -29.8 kcal/mol. The Tm in data set [2] is 35.6 °C.
Regarding GCGAGGCGAAAGCAACGC (((..((....))..))), in data set [1], the folding enthalpy was -21.6 kcal/mol. Also, the Tm in data set [2] turned out to be 61.8 °C.
For GTGGATCGAAAGATACAC (((.(((....))).))), in data set [1], the folding enthalpy is -44.2 kcal/mol. The Tm in data set [2] stood at 55.9 °C.
The corresponding values for GTATTTGCGAAAGCATAC (((..(((....)))))) are -9.06 kcal/mol and 28.7 °C.
The corresponding values for GCAGCACGAAAGTGTGC (((.(((....)))))) are -18.6 kcal/mol and 55.7 °C.
The like results for GCGTTGTCGAAAGACCGC (((..(((....)))))) were, in that order, -27.1 kcal/mol and 50.6 °C.
With GTTTACGCGAAAGCGAAC (((..(((....)))))), the folding enthalpy in data set [1] was -9.1 kcal/mol. Also, the Tm in data set [2] turned out to be 31.8 °C.
The corresponding values for GTCTCGGGAAACTGGGAC (((.(.(....).).))) are -29.3 kcal/mol and 37.2 °C.
The corresponding values for CGTGACGGAAACGTGACG (((.(((....))).))) are -26.2 kcal/mol and 48.9 °C.
The like results for GTGAGGTCGAAAGACCAC (((..(((....)))))) were, in that order, -13 kcal/mol and 48.9 °C.
On to GACGGGGGAAACCCCGCC (.(((((....))))).), for which, in data set [1], the folding enthalpy was -12.5 kcal/mol. In data set [2], the Tm stood at 50.5 °C.
Turning to GACCAAGCGAAAGCTGTC (((..(((....)))))), the folding enthalpy in data set [1] was -13.5 kcal/mol. The Tm in data set [2] stood at 37.2 °C.
Regarding GTCCGTGGAAACATGGGC (.((.((....)).)).), in data set [1], the folding enthalpy was -24.9 kcal/mol. In addition, the Tm in data set [2] was determined as 44.9 °C.
The corresponding values for GTGTCCGAAAGGATTCAC ((((((....)))..))) are -16.3 kcal/mol and 35.3 °C.
The like results for GTGGTCGGAAACGACCGC (.(((((....))))).) were, in that order, -17.8 kcal/mol and 63 °C.
For the sequence GACAGCGGAAACGCCGTC (((.(((....))).))), the folding enthalpy in data set [1] was -18.6 kcal/mol. For the same sequence, the Tm in data set [2] came out at 50.6 °C.
As for GTCGTTGGAAACAACGGC (.(((((....))))).), the folding enthalpy in data set [1] is -39.6 kcal/mol. The Tm in data set [2] was found to be 55.1 °C.
The like results for GATCAAGCACTTGATC ((((((....)))))) were, in that order, -38.4 kcal/mol and 50.4 °C.
The like results for GCCAAGCGAAAGCCGGGC (((..((....))..))) were, in that order, -22.4 kcal/mol and 57.7 °C.
As for GAAGCCGGAAACGACTTC ((((.((....)).)))), the folding enthalpy in data set [1] is -34.4 kcal/mol. Besides, the Tm in data set [2] was found to be 46 °C.
The like results for GCTCAGCGAAAGCTCAGC (((.(((....))).))) were, in that order, -15 kcal/mol and 44.7 °C.
The corresponding values for GGCTGCACGAAAGTGGCC (((..(((....)))))) are -20 kcal/mol and 49 °C.
The like results for CGACGGCGGAAACGCTCG (((..(((....)))))) were, in that order, -15.4 kcal/mol and 38.3 °C.
For GGAAAGCGAAAGCTGTCC (((.(((....))).))), the folding enthalpy in data set [1] was -23.8 kcal/mol. Moreover, the Tm in data set [2] came out at 53.9 °C.
The like results for GCTCCCCCGAAAGGGAGC (((..(((....)))))) were, in that order, -29.4 kcal/mol and 66.1 °C.
The like results for GGAGGCGAAAGCCATTCC ((((((....)))..))) were, in that order, -7.5 kcal/mol and 34.7 °C.
The corresponding values for GCACAGCGAAAGCAGGGC ((.(.((....)).).)) are -25.8 kcal/mol and 62.5 °C.
In the case of CGTGTCGGAAACGAGACG (((.(((....))).))), the folding enthalpy in data set [1] is -36 kcal/mol. The Tm in data set [2] was determined as 51.7 °C.
The like results for GTTGGCGGAAACGCTAAC (((.(((....))).))) were, in that order, -30.9 kcal/mol and 53.1 °C.
As for GATCCGAAAGCGGATC ((((((....)))))), the folding enthalpy in data set [1] was -34 kcal/mol. Besides, the Tm in data set [2] amounted to 53.1 °C.
The like results for GGCAGCGGAAACACCGCC (((.(.(....).).))) were, in that order, -11.1 kcal/mol and 34.9 °C.
The like results for GCATCCGCGAAAGCGTGC (((..(((....)))))) were, in that order, -10.9 kcal/mol and 40.3 °C.
The like results for GAGGCTGGAAACGGCTTC ((.((.(....).)).)) were, in that order, -20.8 kcal/mol and 36.6 °C.
As to GTGAACGAAAGTTCACAC ((((((....)))..))), the folding enthalpy in data set [1] is -10.8 kcal/mol. In addition, in data set [2], the Tm was determined as 66.6 °C.
The corresponding values for GGCTACGAAAGTACGGCC ((((((....)))..))) are -23.9 kcal/mol and 46.5 °C.
